From ChEMBL document CHEMBL4513216, “Probing the Open Global Health Chemical Diversity Library for Multistage-Active Starting Points for Next-Generation Antimalarials” (ACS Infect Dis, 2020) come the findings set out here.

The nature of the data set: Toxicity liver stage against HepG2, at 10uM. The data set is classed as cell-based. The arrangement: test concentration 10 uM, cell line HepG2-A16-CD81EGFP. Conditions: human, HepG2-A16-CD81EGFP cells; read-out: INHIBITION
Summed up:
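Uninfected HepG2-A16-CD81EGFP cells, 3 × 10^3 per well, 1536-well, plated on prespotted compound at 10 μM final, parasite-free screening media added to match infected plates; puromycin 10 μM positive, DMSO 0.5% negative; run in parallel with 48 h PbLuc assay at 37 °C, 5% CO2; viability by CellTiter-Glo luminescence, normalized to controls.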
Regarding `C[S+](C)[c-]1c(=O)[nH]c(=O)n(CCc2ccc(F)cc2)c1=O`, the cytotoxicity at 10 µM was 2.86%.
For `COCCn1cc(CC(=O)Nc2cc(C)n(C)n2)c2ccccc21` the value was -1.96%.
For `CCn1cc(C(=O)Nc2cc(C)ccc2C)cn1` the value was 0.946%.
On to `CNC(=O)[C@@]12CCC3(CCN(C(C)=O)CC3)[C@@H]1CN(S(C)(=O)=O)C2`, for which the cytotoxicity at 10 µM is -3.61%.
The figure for `O=C1NC(c2ccccc2)=N[C@@]12CC[C@@H]1CN(CC3CCOCC3)C[C@@H]12` is 4.01%; for `c1ccc2c(N3CCCCC3)cnnc2c1` it is -5.34%; for `Cc1nccc(C2CN(Cc3ccc(-c4ccccc4C(=O)O)o3)C2)n1` it is 4.28%.
For `CS(=O)(=O)c1cn[nH]c1C1CCCN(C(=O)Cn2cccn2)C1` (stereo unspecified) the value was -11.7%; for `CNc1cc(C2CCCN2S(=O)(=O)c2cccc(F)c2)ccn1` (stereo unspecified), -22.7%; for `Cc1noc(C)c1-c1nc(N(C)CCN(C)C)ncc1-c1cnccn1`, -12.4%.
In the case of `Cc1cnc(-c2nc(C3CCN(C(=O)Cc4ccsc4)CC3)no2)cn1`, the cytotoxicity at 10 µM was -29.5%.
For `Clc1ccccc1CN1CCCC(c2nnc(-c3cnccn3)o2)C1` (stereo unspecified) the value was -10.3%.
In the case of `O=C(NCCN1CCOCC1)Nc1cnc2cc(Cl)ccc2c1O`, the cytotoxicity at 10 µM is -24%.
Regarding `CCC(C(=O)NCc1ccn(-c2ccc(F)cc2)n1)N1CCCC1=O` (stereo unspecified), the cytotoxicity at 10 µM was -5.63%.
`O=S(=O)(CCCn1cncn1)Cc1cccc(F)c1`: the cytotoxicity at 10 µM came to 2.31%.
For `COc1c(C2CCCN2C(=O)c2ccc(C(N)=O)s2)c(C)nn1C` (stereo unspecified) the value was 0.00973%.
For `Cc1ccc(CN(C(=O)NC2CCS(=O)(=O)C2)C2CC2)o1` (stereo unspecified) the value was -155%; for `O=C(NC1CCN(Cc2ccc(F)cc2)CC1)c1ccc2c(c1)CCC2`, 2.55%; for `CNC(=O)c1cccc(CN2CCC(N(C)Cc3ncc(C)o3)C2)c1` (stereo unspecified), -103%.
Regarding `CC(NC(=O)Nc1cnn(CC(N)=O)c1)c1ccc(Cl)s1` (stereo unspecified), the cytotoxicity at 10 µM is 11.5%.
For `Cc1noc(CNc2cc3c(cc2Cl)NC(=O)CO3)n1`, the cytotoxicity at 10 µM worked out at 3.07%.
For `Cc1cc(NC(=O)N2CCCC(O)C2)nn1-c1ccccc1Cl` (stereo unspecified) the value was 4.99%.
Consider `CCCC(NC(=O)c1ccc(OC)cc1C)c1nnn[nH]1` (stereo unspecified), for which the cytotoxicity at 10 µM was 2.06%.
The figure for `O=C(Nc1cccnc1)Nc1cccc(CN2CCC(O)CC2)c1` is -4.06%; for `CC1CN(CC(=O)NC(=O)NCc2cccs2)CCN1CC(F)(F)F` (stereo unspecified) it is -0.402%.
As to `CSc1ccsc1C(=O)NC(C)c1ccc2c(c1)CCC(=O)N2` (stereo unspecified), the cytotoxicity at 10 µM is 1.28%.
The figure for `CC(NCC1CCS(=O)(=O)CC1)c1cccc(OC(F)F)c1` (stereo unspecified) is -5.16%; for `CN(CCC#N)C(=O)CN1CCC(c2cc3ccccc3[nH]2)CC1` it is 4.35%.
The figure for `CCC(C)c1cc(C(=O)N(CC(=O)NC)c2cccc(F)c2)on1` (stereo unspecified) is 6.33%; for `CCC(C)NS(=O)(=O)c1ccc(C(=O)NC2(C#N)CCC2)cc1` (stereo unspecified) it is -7.79%.
Take `Cc1ccccc1CNc1ccccc1OCC(=O)N1CCOCC1`: the cytotoxicity at 10 µM is -2.38%.
The figure for `COCCNC(=O)N1CCCC1COc1ccccc1` (stereo unspecified) is 2.04%; for `CC(=O)N(C)C1CCCc2nc(C)sc21` (stereo unspecified) it is -4.97%; for `CCn1c(CN(C)CC(=O)N(C)C)nc2c(F)cccc21` it is -4.36%.
The figure for `Cc1nnc(SCCC(=O)N(C)Cc2ccc(Cl)s2)[nH]1` is 14.4%; for `CN(Cc1cc(F)ccc1C#N)CC(C)(CO)CO` it is -10.4%; for `CC(C)C(NC(=O)c1ccc(Cl)cc1Cl)C(=O)Nc1ccn(C)n1` (stereo unspecified) it is 1.5%.
For `c1cnn(CCNCc2csc(-c3ccc4c(c3)OCO4)n2)c1` the value was 4.12%; for `O=C(CCc1ccsc1)NCC1CCN(c2ccccc2)C1` (stereo unspecified), 21.1%.
Regarding `CNC(=O)C1Cn2ccnc2C2(CCN(Cc3c(C)noc3C)CC2)O1` (stereo unspecified), the cytotoxicity at 10 µM was -68.6%.
For `CC(C)CN1C[C@@H](C(=O)O)C[C@@H](C(=O)NCc2ccncc2)C1` the value was -147%; for `Cc1cnn(CCC(=O)N2CCN(C(=O)C3CC3)[C@@H]3CS(=O)(=O)C[C@@H]32)c1`, 0.168%; for `O=C(CC1CCc2ccccc21)N1CCC(C(=O)O)(n2ccnc2)CC1` (stereo unspecified), 10.7%.
The figure for `CCn1c(CN(C)C)nnc1C1CCN(Cc2ccncc2)CC1` is 8.18%; for `Cc1ccccc1-n1cc(-c2ccnc(N3CCCC(O)C3)n2)cn1` (stereo unspecified) it is 6.48%.
The figure for `CCc1cnc(N)nc1N(C)CCc1cnn(C)c1` is 55.9%; for `COc1ccc(C[C@@H]2CC[C@H](CN(C)C3CCN(C)CC3)O2)cc1` it is -7.25%; for `CN(C)CC1(O)CCCN(C(=O)c2ccccc2-n2cncn2)C1` (stereo unspecified) it is 2.11%.
For `CN(CC1(O)CCCN(CCC2CCCCC2)C1=O)C1CCOCC1` (stereo unspecified), the cytotoxicity at 10 µM was found to be 12.7%.
The figure for `Cc1cc(C)n(CC2CN(CCC(=O)NC3CCCCC3)CCO2)n1` (stereo unspecified) is -2.95%.
For `CCOc1ncccc1C(=O)N1CCCC1Cn1nc(C)cc1C` (stereo unspecified) the value was -4.45%; for `COc1cccc(-n2nnc(C(=O)N3CCCCCC3)c2C)c1`, -9.71%; for `Cc1ccsc1C(=O)N(C)Cc1ccncc1`, -4.54%.
The figure for `CS(=O)(=O)Cc1ccc(CNC(=O)N2CCC(C(N)=O)C2)cc1` (stereo unspecified) is -6.43%; for `OC(COCc1cccs1)CN1CCc2c(ncn2C2CC2)C1` (stereo unspecified) it is -4.29%; for `Cc1cnn(CC2CCCN2CCCS(=O)(=O)N(C)C)c1` (stereo unspecified) it is -7.45%.
In the case of `Cc1cc(OCC(=O)N2CCCC2c2noc(C)n2)no1` (stereo unspecified), the cytotoxicity at 10 µM is -11.1%.
Turning to `CCn1cnnc1CNC(=O)c1cc(Cl)ccc1I`, the cytotoxicity at 10 µM is -5.98%.
As for `COc1ccc(NC(=O)NCC(O)c2ccccc2F)c(OC)c1` (stereo unspecified), the cytotoxicity at 10 µM was found to be 3.22%.
Regarding `CCNC(c1ccc(Br)cc1)c1cccnc1` (stereo unspecified), the cytotoxicity at 10 µM was -0.1%.
For `N#Cc1cccc(S(=O)(=O)NC(=O)COC2CCCC2)c1` the value was -4.79%; for `CCOCC(O)CN1CCN(C(=O)Cc2ccc(C)nc2)CC1` (stereo unspecified), -4.97%; for `CN(Cc1cnn(C)c1)C(=O)NC1CCN(c2ncccn2)CC1`, -5.82%.
On to `COc1ncccc1NC(=O)C1CCS(=O)(=O)C1` (stereo unspecified), for which the cytotoxicity at 10 µM is -4.48%.
The figure for `c1cc(CNc2cnc(C3CCCN3)cn2)ccn1` (stereo unspecified) is -6.77%; for `Cn1cc(CN2CC[C@H]3CO[C@H](CNc4ncccn4)[C@H]3C2)cn1` it is -15.6%.
For `CS(=O)(=O)N1Cc2nccn2CC(CNC(=O)c2cccnc2)C1` (stereo unspecified) the value was -143%; for `Cc1cccc(COC[C@H]2CC[C@H]3[C@H](CCN3C(=O)CC3CC3)O2)n1`, -4.66%; for `CN(Cc1cccnc1)C[C@@H]1OC[C@H]2CN(Cc3ccoc3)CC[C@H]21`, -137%.
Regarding `COCCN1CC[C@@H]2O[C@H](COCc3csc(C)n3)CC[C@@H]21`, the cytotoxicity at 10 µM was -76.7%.
The figure for `CC(C)N(C)Cc1n[nH]c2c1CCN(C(=O)c1ccc[nH]1)C2` is -133%.
